# An excerpt weighted towards active compounds, which were near 5.9% of everything screened.
# KDM4C inh = inhibitors of GASC-1 (KDM4C) histone demethylase, primary screen, biochemical, single concentration HTS | 96,000 tested, 0.15% active | inhibition, % at 12.5 µM | Lysine-specific demethylase 4C (Homo sapiens), Q9H3R0 | GST-KDM4C 2-372, H3K9me3 peptide, LANCE TR-FRET;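 active means mean replicate inhibition above about 25%, with at least 55% of replicates also reaching it, limit read from the data, passing the limit was not always enough; inconclusive means only one of those two conditions met; inactive means neither condition met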
#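 Material: GST-tagged GASC-1 (JMJD2C) catalytic fragment, aa 2-372. Input: enzyme final amount 10 nM. Medium: HEPES buffer, pH 7.5, plus ascorbate. Reagent: H3K9me3 peptide substrate, Fe(II), 2-oxoglutarate. Doses: single dose. Times: reaction 30 min RT, detection step 1 h RT. Measured by: LANCE TR-FRET. Evaluation: Fall in 671/618 emission ratio as inhibition.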
# IDH1 R132H inh = inhibitors of IDH1 R132H reductase, primary screen, biochemical, plate reader, single point; diaphorase/resazurin fluorescence, 60 min; 70,000 tested, 0.18% active; Isocitrate dehydrogenase [NADP] cytoplasmic (Homo sapiens), O75874; AID 624101, 2012; inhibition, % at 10 µM; in the data active means inhibition above about 34%; inconclusive means no clear call, values can overlap the other calls; inactive means below about 11%;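 further: 0% = DMSO and 100% = no enzyme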
# Target sequence (O75874 whole entry R132H): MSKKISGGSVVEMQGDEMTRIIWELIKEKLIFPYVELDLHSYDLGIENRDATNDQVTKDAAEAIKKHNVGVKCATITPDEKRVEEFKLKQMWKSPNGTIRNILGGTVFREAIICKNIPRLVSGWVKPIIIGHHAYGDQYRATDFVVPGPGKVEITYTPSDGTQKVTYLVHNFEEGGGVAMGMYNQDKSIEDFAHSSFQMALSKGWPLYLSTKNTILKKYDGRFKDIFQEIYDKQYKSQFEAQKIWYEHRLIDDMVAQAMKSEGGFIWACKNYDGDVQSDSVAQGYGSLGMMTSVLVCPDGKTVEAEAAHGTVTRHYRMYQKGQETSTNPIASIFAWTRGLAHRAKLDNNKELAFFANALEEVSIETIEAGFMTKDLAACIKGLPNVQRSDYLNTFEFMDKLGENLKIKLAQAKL
# T cruzi growth-1 = T. cruzi intracellular proliferation inhibitors, primary screen, cell-based, beta-gal Tulahuen parasites, NIH3T3 host, luminescence. T. cruzi beta-gal in NIH3T3, GalScreen luminescence, 90 h. inhibition, % at 8.34 µM. 77,000 tested, 5.9% active. AID 624255, 2012;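 active means mean inhibition above about 93%, with at least 55% of replicates each passing it, limit read from the data, passing the limit was not always enough; inconclusive means only one of those two conditions holds; inactive means neither condition holds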
# Pf Dd2 inh = P. falciparum Dd2 growth inhibitors, primary screen, SYBR Green fluorescence, single dose replicates. 72 h; stronger effect = lower value. activity change, % at 10 µM. 94,000 tested, 2.3% active. AID 1159554, 2015; in the data active means activity change below about -80%; inconclusive means no clear call, values can overlap the other calls
# T cruzi growth-2 = T. cruzi intracellular proliferation inhibitors, confirmation, cell-based, NIH3T3 host, beta-gal parasite, luminescence, cherry-pick | inhibition, % at 8.35 µM | T. cruzi beta-gal in NIH3T3, GalScreen luminescence, 90 h | 5,600 tested, 72% active | shares compounds with T cruzi growth-1;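 active means mean replicate inhibition above about 95% and at least 55% of replicates individually reaching it, limit read from the data; inconclusive means only one of the two criteria is met; inactive means neither criterion is met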
# T cruzi growth-3 = inhibitors of intracellular T. cruzi replication, confirmation, NIH3T3 host cells, beta-gal parasites, cherry-pick, set 2. shares compounds with T cruzi growth-1. T. cruzi beta-gal in NIH3T3, GalScreen luminescence, 90 h. inhibition, % at 2.09 µM. 5,600 tested, 21% active;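 active means mean inhibition above about 95%, with at least 55% of replicates also reaching it, limit read from the data; inconclusive means meets just one of the two conditions; inactive means meets neither condition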;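 further: plate controls were neutral control median for no effect and positive control median for full effect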
# 3T3 cytotox = cytotoxicity in mouse NIH/3T3 fibroblasts, confirmation, cytotoxicity control for T. cruzi proliferation inhibitor project, cell-based, cherry-pick, single point. shares compounds with T cruzi growth-1. NIH/3T3 viability, CellTiter-Glo ATP luminescence, 90 h. cytotoxicity (signal decrease), % at 8.35 µM. 5,600 tested, 14% active. AID 651742, 2012;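 active means mean signal decrease across replicates above about 35% based on untreated-well scatter, with enough replicates individually passing, limit read from the data; inconclusive means no rule stated though some were filed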;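 further: 0% = median of neutral control wells and 100% = median of positive control wells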
# 3T3 cytotox 2 = NIH/3T3 fibroblast cytotoxicity, confirmation, cytotoxicity control, cell-based, cherry-pick, single point, set 2; AID 651744, 2012; shares compounds with T cruzi growth-1; inhibition, % at 24.9 µM; NIH/3T3 viability, CellTiter-Glo ATP luminescence, 90 h; 5,600 tested, 56% active;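 active means mean loss of cell viability signal at or above a set limit, and enough replicates individually reaching it; inconclusive means meets only the mean limit or only the replicate share; inactive means meets neither condition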;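 further: 0% = median of neutral control wells and 100% = median of positive control wells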
# * = called active by the depositor; ? = inconclusive; / = no result given; ! = not confirmed by another sample.
SMILES,KDM4C inh,IDH1 R132H inh,T cruzi growth-1,Pf Dd2 inh,T cruzi growth-2,T cruzi growth-3,3T3 cytotox,3T3 cytotox 2
C[C@H]1CN([C@@H](C)CO)C(=O)c2cc(C#CCc3ccccc3)cnc2O[C@@H]1CN(C)C(=O)C1CCCCC1,0.7,/,?,-83.3*,96.4*,55.5,-10.4,96.7*
C[C@H]1CCCCO[C@H](CN(C)C(=O)C2CCCCC2)[C@@H](C)CN([C@@H](C)CO)C(=O)c2cc(NC(=O)Nc3ccc(C(F)(F)F)cc3)ccc2O1,2.1,0.1,121.4*,?,96.0*,110.5*,-4.1,31.2*
Cc1ccc2c(C)c(C(=O)Nc3ccc(S(=O)(=O)Nc4ncccn4)cc3)oc2c1,/,0.3,/,/,/,/,/,/
C[C@@H]1CCCCO[C@H](CN(C)S(=O)(=O)c2ccc(Cl)cc2)[C@@H](C)CN([C@@H](C)CO)C(=O)c2cc(NC(=O)Cc3ccccc3)ccc2O1,-1.9,-0.6,105.2*,-68.1,104.8*,87.0,-15.8,46.4*
CC(=O)N1CCCCN2[C@H](CO)[C@H](c3ccc(-c4ccc(C)cc4)cc3)[C@@H]2C1,0.1,/,116.7*,9.6,98.0*,15.7,44.2*,34.2*
C[C@H]1CCCCO[C@H](CN(C)C(=O)Cc2ccccc2)[C@@H](C)CN([C@@H](C)CO)C(=O)c2cc(NC(=O)Nc3ccccc3)ccc2O1,-0.3,-0.3,98.6*,-44.6,108.8*,51.9,27.9,7.7
O=C(Nc1sc2c(c1C(=O)NCc1ccco1)CCC2)c1sc2ccccc2c1Cl,/,0.5,/,/,/,/,/,/
C=CCSc1nccc(-c2sc3ccc(Cl)cc3c2C)n1,/,-1.6,/,/,/,/,/,/
C[C@@H]1CN([C@@H](C)CO)S(=O)(=O)c2ccc(C3=CCCC3)cc2O[C@H]1CN(C)Cc1ccncc1,4.9,/,114.2*,-64.9,96.8*,102.1*,50.0*,102.1*
COc1cccc(S(=O)(=O)N2CCC3(CC2)CN(C(=O)Nc2ccc(F)cc2)[C@@H](CO)c2[nH]c4cc(OC)ccc4c23)c1,0.7,/,/,-75.3,/,/,/,/
CC(=O)Nc1cccc(-c2nnc(SCC(=O)Nc3cccc(Cl)c3)n2C)c1,/,0.2,/,/,/,/,/,/
C[C@H]1CN([C@@H](C)CO)C(=O)c2cccc(NC(=O)CCCCCC(=O)Nc3ccccc3N)c2O[C@@H]1CN(C)Cc1ccncc1,-0.7,-0.6,/,-16.1,/,/,/,/
O=C(CCN1C(=O)c2ccccc2C1=O)Nc1ccccc1C(=O)N1CCCC1,/,0.3,/,/,/,/,/,/
CN(C)CCCNC(=O)C[C@H]1CC[C@@H]2[C@H](COC[C@H](O)CN2CC2CCCC2)O1,1.9,/,?,/,69.9,17.3,-2.6,17.4
COc1ccc(-c2ccc3c(c2)O[C@@H](CN(C)C(=O)c2ccccc2F)[C@H](C)CN([C@@H](C)CO)S3(=O)=O)cc1,-5.2,1.9,110.0*,-70.0,89.8,43.8,46.9*,78.6*
COc1ccc2c3c([nH]c2c1)[C@@H](CO)N(Cc1ccc(F)cc1)CC31CCN(C(C)=O)CC1,/,/,/,35.2,/,/,/,/
COC(=O)c1ccc(NC(=O)CN(c2ccc(Br)c(C)c2)S(C)(=O)=O)cc1,/,-0.2,/,/,/,/,/,/
COC(=O)CCCCCCC(=O)N/N=C/C1=CCCCC1,/,0.0,/,/,/,/,/,/
COC(=O)C[C@H]1C[C@@H]2c3cc(NC(=O)Nc4ccc(C(F)(F)F)cc4)ccc3O[C@@H]2[C@@H](CO)O1,-2.5,2.4,103.8*,-37.5,108.3*,30.3,9.7,25.3*
NS(=O)(=O)c1ccc(CCNC(=O)c2cc(-c3cccnc3)nc3ccc(Cl)cc23)cc1,/,0.3,/,/,/,/,/,/
COc1cccc(NC(=O)N(C)C[C@@H]2Oc3cc(-c4ccccc4F)ccc3S(=O)(=O)N([C@@H](C)CO)C[C@H]2C)c1,-0.9,-2.7,68.1,-13.8,/,/,/,/
COc1cccc(-c2ccc3c(c2)O[C@H](CN(C)C(=O)C2CCC2)[C@H](C)CN([C@@H](C)CO)S3(=O)=O)c1,0.4,-1.0,103.3*,-38.8,95.5*,58.0,56.8*,78.5*
C[C@@H]1CN([C@@H](C)CO)S(=O)(=O)c2ccc(C#Cc3ccccn3)cc2O[C@H]1CN(C)Cc1ccccc1,-43.1,-2.4,85.7*,-72.8,?,103.4*,18.7,33.0*
C[C@H]1CCCCO[C@@H](CN(C)S(=O)(=O)c2ccccc2)[C@@H](C)CN([C@@H](C)CO)C(=O)c2cc(N(C)C)ccc2O1,0.4,-0.7,106.9*,-59.7,69.2,13.7,18.6,17.0
C[C@@H]1CN([C@H](C)CO)C(=O)c2ccccc2-c2ccccc2CO[C@H]1CN(C)S(=O)(=O)c1ccc(F)cc1,0.8,/,-11.4,52.8,/,/,/,/
SMILES,KDM4C inh,IDH1 R132H inh,T cruzi growth-1,Pf Dd2 inh,T cruzi growth-2,T cruzi growth-3,3T3 cytotox,3T3 cytotox 2
O=[N+]([O-])c1ccccc1S(=O)(=O)Nc1nccs1,/,0.7,/,/,/,/,/,/
Cc1ccc(NC(=O)CSc2nc3ccccc3c(=O)n2-c2cccc(C(F)(F)F)c2)c(C)c1,/,-0.2,/,/,/,/,/,/
O=C(Nc1ccc(F)cc1)N1CCCCN2[C@H](CO)[C@@H](c3ccc(C#Cc4ccccc4)cc3)[C@@H]2C1,-3.1,/,73.1,-30.1,/,/,/,/
C[C@H](CO)N1C[C@H](C)[C@H](CN(C)C(=O)C2CCCCC2)Oc2cc(-c3ccc(F)cc3)ccc2S1(=O)=O,-3.5,-0.6,118.9*,-29.8,110.3*,70.5,?,99.5*
Cc1cccc(N(CC(=O)NC(C)(C)C)S(=O)(=O)c2ccc(Cl)cc2)c1,/,-0.4,/,/,/,/,/,/
O=C(C1CCC1)N1CCCCN2[C@H](CO)[C@H](c3ccc(-c4ccncc4)cc3)[C@H]2C1,-1.4,/,101.0*,3.5,92.3,82.0,-13.5,-13.4
C[C@H](CO)N1C[C@H](C)[C@@H](CN(C)Cc2ccc(-c3ccccc3)cc2)Oc2c(NC(=O)c3nc4ccccc4s3)cccc2C1=O,-2.1,/,?,-51.1,104.8*,87.2,14.6,12.4
